Shown are actives, neighbours in structure and some others; about 1.1% of the full set was active somewhere.
NR2E3 ag-1 – NR2E3 (human) agonism | Q9Y5X4 | GST-NR2E3/biotin-RetCOR TR-FRET, 1536-well | inhibition of corepressor binding, % at 4.78 µM | actives 0.12% (n = 320,000) | AID 2300;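 active means percent inhibition above the cutoff of mean plus 3 SD of all tested compounds, set per screening campaign, cut at about 20% in these data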;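 further: 0% = DMSO wells and 100% = biotin wells as full block of FRET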
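System: GST-tagged NR2E3 plus biotinylated RetCOR corepressor; Amount: 1.35 nM GST-tagged NR2E3 final; Dosing: single nominal compound dose of 4.8 µM; Schedule: 5 h incubation at 4 °C; Technique: TR-FRET with europium anti-GST and streptavidin-D2, 340 nm excitation; Controls: biotin wells as high control, 0.6% DMSO wells as low control.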
Vif inh – inhibitors of HIV Vif. HEK293T cells, Vif self-association by quenched fluorescence, imaging, 24 h. inhibition, % at 7.49 µM. actives 0.35% (n = 340,000). AID 602346; in the data active means inhibition above about 50%, passing the limit was not always enough; inconclusive means no clear call, values can overlap the other calls; inactive means below about 31%
NR2E3 ag-2 – activates human NR2E3 receptor | Q9Y5X4 | AID 602229 | actives 0.35% (n = 360,000) | CHO-S Gal4-NCOR/VP16-NR2E3 two-hybrid, luciferase | inhibition of corepressor binding, % at 3.98 µM;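 active means inhibition above the mean of all tested compounds plus 3 SD, cut at about 70% in these data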;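 further: 0% = DMSO with NR2E3 transfected cells and 100% = cells lacking NR2E3 construct; higher means lower luciferase signal from less NR2E3 corepressor binding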
core dimer inh – HCV core protein dimerization inhibition; actives 0.33% (n = 300,000); inhibition, % at 5 µM; TR-FRET GST/Flag-core106 dimerization, 1536-well;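 active means inhibition above the mean of all tested compounds plus 3 SD, set per screening campaign, cut at about 45% in these data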
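System: GST-tagged and Flag-tagged HCV core protein residues 1-106 / Input: core106 proteins, GST 13.5 nM and Flag 17 nM / Buffer or medium: KF-containing HEPES buffer, pH 7.45, DTT, CHAPS, BSA / Probe or stimulus: Eu-anti-GST and XL665-anti-Flag labelled anti-tag antibodies / Schedule: 4 h, 22.5 °C incubation / Technique: TR-FRET 671 and 617 nm emission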
MT1-MMP act inh – MT1-MMP (human) activation inhibition. HT1080 RFP-PRO-GFP cells, GFP/RFP ratio fluorescence, overnight; percent of plate control window, DMSO zero. actives 0.061% (n = 360,000). GFP/RFP ratio change, % at 20 µM. P50281;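 active means GFP/RFP ratio change of at least 30% with cell ATP level not reduced by more than half and red fluorescence within 50% of control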
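Test system: HT1080 RFP-PRO-GFP cells; Benchmarks: DMSO and RFP-L50D-GFP cell wells; Timing: cells overnight before dosing, compound overnight, 37 °C, 5% CO2; Compound: one 20 µM compound dose with 1% DMSO; Read-out: GFP/RFP fluorescence ratio.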
DAGLB inh – diacylglycerol lipase beta (human) inhibition; HEK293T DAGLB membrane lysate, EnzChek fluorogenic substrate; inhibition, % at 5.17 µM; actives 0.059% (n = 340,000); in the data active means inhibition above about 34%;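 further: 0% = enzyme with vehicle and 100% = wells lacking enzyme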
Target sequence (Q8NCG7 whole entry, looked up): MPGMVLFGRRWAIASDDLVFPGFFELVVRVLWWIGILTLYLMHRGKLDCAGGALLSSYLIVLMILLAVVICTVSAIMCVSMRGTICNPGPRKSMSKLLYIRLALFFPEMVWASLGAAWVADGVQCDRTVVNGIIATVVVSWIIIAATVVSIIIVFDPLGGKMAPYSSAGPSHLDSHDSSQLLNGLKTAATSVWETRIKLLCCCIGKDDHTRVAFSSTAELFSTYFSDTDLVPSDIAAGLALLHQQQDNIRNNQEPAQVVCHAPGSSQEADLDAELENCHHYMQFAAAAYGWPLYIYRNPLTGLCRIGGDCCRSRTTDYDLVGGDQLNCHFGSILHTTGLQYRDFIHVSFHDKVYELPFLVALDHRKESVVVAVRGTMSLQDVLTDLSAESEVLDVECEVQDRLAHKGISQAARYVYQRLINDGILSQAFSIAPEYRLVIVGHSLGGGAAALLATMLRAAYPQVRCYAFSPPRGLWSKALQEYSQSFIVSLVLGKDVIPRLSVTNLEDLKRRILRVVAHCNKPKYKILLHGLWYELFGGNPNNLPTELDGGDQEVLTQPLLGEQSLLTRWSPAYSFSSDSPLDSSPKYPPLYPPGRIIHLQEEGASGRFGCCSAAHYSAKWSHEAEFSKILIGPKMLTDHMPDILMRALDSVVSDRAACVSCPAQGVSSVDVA
NR2E3 ag conf – confirmation of human NR2E3 agonists; shares compounds with NR2E3 ag-2; CHO-S mammalian two-hybrid NR2E3-NCOR, luciferase luminescence; inhibition, % at 3.98 µM; actives 51% (n = 2,300);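 active means average inhibition above a cutoff equal to the mean inhibition of all tested compounds plus one SD, cut at about 70% in these data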;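 further: 0% = DMSO in NR2E3 cells and 100% = DMSO in cells lacking NR2E3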
GAL4-VP16 luc – counter-screen for NR2E3 agonists: GAL4-VP16 reporter inhibitors. shares compounds with NR2E3 ag-2. CHO-S GAL4-VP16 luciferase reporter, luminescence. inhibition, % at 3.98 µM. actives 29% (n = 2,300);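 active means mean inhibition above a cutoff equal to the average over all tested compounds plus one standard deviation, cut at about 70% in these data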;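 further: luciferase from a UAS reporter driven by GAL4-VP16 transactivation; 0% = DMSO with VP16-transfected cells and 100% = DMSO with cells lacking VP16; higher means less reporter light so more repression of VP16 activity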
MT1-MMP act val – validation of inhibitors of human MT1-MMP activation. shares compounds with MT1-MMP act inh. HT1080 RFP-PRO-GFP cells, GFP and RFP fluorescence ratio, overnight. inhibition, % at 20 µM. actives 10% (n = 200). AID 652235;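 active means inhibition of at least 50% in the primary cell screen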
Numbers without * were called inactive; u = inconclusive; x = no result shown.

SMILES	NR2E3 ag-1	Vif inh	NR2E3 ag-2	core dimer inh	MT1-MMP act inh	DAGLB inh	NR2E3 ag conf	GAL4-VP16 luc	others
Oc1c(Br)c(Br)c(Br)c(Br)c1Br	1	-11	101*	x	1	24	99*	88*
Cc1cc(OC(=O)c2ccco2)c2c3c(c(=O)oc2c1)CCCC3	3	-8	93*	8	-5	-4	69	43
CS(=O)(=O)c1ccc(C2=C(CNC(=O)c3nccs3)[C@H]3CC[C@@H](C2)N3Cc2ccccc2)cc1	x	0	-8	x	0	-1	x	x
CN(C)Cc1ccccc1OC(=O)N(C)C	4	-5	-11	-3	-4	0	x	x
COc1cc2c(cc1OC)-c1c(OC)c(OC)cc3c1[C@H](C2)N(C)CC3	2	2	-1	-13	50*	4	x	x	MT1-MMP act val=5
CCOC(=O)[C@]12Cc3c(cc(OC)c(OC)c3OC)[C@H]1N(C1CCCCC1)C(=O)c1ccccc12	x	x	23	x	-24	x	x	x
CCC(=O)OC1CCC2C3CCC4CC(=O)C=CC4(C)C3CCC12C (stereo not given)	x	-2	6	x	11	-11	x	x
C[N+]1=C(/C=C/Nc2ccccc2)C(C)(C)c2ccccc21	-3	-3	-15	-9	38*	1	x	x	MT1-MMP act val=26
NC(=O)c1cn(C2OC(CO)C(O)C2O)c2ncnc(N)c12 (stereo not given)	-1	1	101*	2	-47	-5	99*	99*
O=c1oc2ccccc2c(O)c1C(c1ccc([N+](=O)[O-])cc1)c1c(O)c2ccccc2oc1=O	x	-1	10	x	3	13	x	x
O=C1CCC2(O)C3Cc4ccc(O)c5c4C2(CCN3Cc2ccoc2)C1O5 (stereo not given)	x	x	-11	x	0	1	x	x
CCOC(=O)c1c(-n2c(C)cc(/C=C3\C(=O)NC(=O)N(C)C3=O)c2C)sc2c1CCCC2	3	-8	6	24	-13	0	x	x
O=P1(NCCCl)OCCC(OO)N1CCCl (stereo not given)	x	x	10	x	10	x	x	x
COC(=O)C1CN(C#N)N(c2ccc(Cl)cc2)C12c1ccccc1-c1ccccc12 (stereo not given)	0	-1	80*	-6	-34	22	92*	63
Clc1ccccc1CNC1CN2CCC1CC2 (stereo not given)	-1	8	-7	-10	-3	-1	x	x
O=[N+]([O-])c1ccc(N(CCO)CCO)c2c1no[n+]2[O-]	x	61*	76*	x	x	-17	54	44
CN(Cc1cccc(-c2ccncc2)c1)C(=O)Oc1ccccc1Cl	x	x	88*	x	1	x	73*	77*
O=C1NCN(c2ccccc2)C12CCN(C(c1ccnc3ccccc13)c1nnnn1C1CCCCC1)CC2 (stereo not given)	x	2	-5	x	2	x	x	x
COC(=O)C1=C(C(=O)OC)SC2(S1)C(C(=O)OC)=C(C(=O)OC)Sc1c2ssc1=O	x	9	42	x	-4	8	x	x
COc1ccc(C(c2nnnn2C2CCCC2)N2CCC3(CC2)C(=O)NCN3c2ccccc2)cc1 (stereo not given)	x	1	5	x	3	x	x	x
OCCNc1c2c(nc3ccccc13)CCCC2	-1	4	-10	-5	-6	0	x	x
CC1CC(C)(O)CC(C(O)CC2CC(=O)NC(=O)C2)C1=O (stereo not given)	x	0	100*	x	-52	-3	100*	99*
CN1/C(=C\C=C\C2=[N+](C)c3ccc4ccccc4c3C2(C)C)C(C)(C)c2ccccc21	-4	x	x	-22	x	x	x	x
CC(N)C(=O)NC1C2C(=C(O)CC(O)C2O)C(=O)OC1(C)C(Cl)Cl (stereo not given)	x	3	98*	x	-46	-1	96*	92*
CN1C(=O)C(=Cc2ccc(Sc3ccccc3)o2)C(=O)N(C)C1=S	10	6	8	12	36	5	x	x
SMILES	NR2E3 ag-1	Vif inh	NR2E3 ag-2	core dimer inh	MT1-MMP act inh	DAGLB inh	NR2E3 ag conf	GAL4-VP16 luc	others
COc1ccc(NC2Oc3cc4c(cc3C(c3cc(OC)c(OC)c(OC)c3)C2C)OCO4)cc1 (stereo not given)	x	-15	26	x	17	-3	x	x
C[C@H]1[C@@H](OS(=O)(=O)O)C[C@@H]2C[C@H]([C@@H](O)c3cc(=O)[nH]c(=O)[nH]3)NC3=NC[C@H]1N32	x	-21	101*	x	-46	1	99*	82*
Cc1nc2cc(OC(=O)N(C)Cc3cccc(-c4ccncc4)c3)ccc2s1	x	x	67	x	-3	x	62	54
CN1C(=O)C(=Cc2ccc(Sc3ccccc3)o2)C(=O)N(C)C1=O	2	16	-30	-5	33*	7	x	x	MT1-MMP act val=3
CCC(C)N1C(=O)/C(=C\c2ccc(N3CCCCCC3)cc2)C(=O)NC1=S (stereo not given)	1	1	7	13	33*	7	x	x	MT1-MMP act val=3
O=C1NC(=O)C(Sc2ccccc2[N+](=O)[O-])C(=O)N1	-4	-13	-17	-9	-1	-24	x	x
N#Cc1cn(C2OC(CO)C(O)C2O)c2ncnc(N)c12 (stereo not given)	x	-2	98*	x	-16	-2	100*	83*
Cc1cccc(C)c1-n1nnnc1C(CCc1ccccc1)N1CCC2(CC1)C(=O)NCN2c1ccccc1 (stereo not given)	x	-2	-11	x	-5	x	x	x
COc1cc2cc(C(=O)N3CC(COS(C)(=O)=O)c4ccc(O)cc43)[nH]c2c(OC)c1OC (stereo not given)	x	-15	73*	x	-14	-1	100*	94*
C[n+]1c2ccccc2nc2ccc(NCCO)cc21	-22	u	-39	-102	55*	1	x	x	MT1-MMP act val=38
O=C1C(Br)C2CCC1C2C(=O)O (stereo not given)	x	x	-17	x	0	-1	x	x
CNc1ccc2nc3ccccc3[n+](C)c2c1	-29	-5	-30	-112	67*	4	x	x	MT1-MMP act val=49
CC12C(C(=O)O)C1(c1ccccc1)C2C(=O)O (stereo not given)	x	-6	-23	x	-3	-1	x	x
COc1ccc(N2C(=O)/C(=C/c3ccc(C)o3)C(=O)NC2=S)cc1	x	9	-5	x	-13	-3	x	x
Oc1c(Cl)cccc1Cc1cc(Cl)cc(Cl)c1O	x	-5	98*	x	5	15	100*	93*

Screening data (PubChem BioAssay)
